This is an account of results in the RNAGym collection of RNA variant scans (doi:10.1126/science.aae0568).

The labels stand for the following.
B1: tRNA (parent)
chain: GUUCCGUUGGCGUAAUGGUAACGCGUCUCCCUCCUAAGGAGAAGACUGCGGGUUCGAGUCCCGUACGGAACG

Fewer inactive variants are shown than the library holds.

Variants of B1 are the subject of this data set. Put plainly: yeast fitness relative to wild type (ratio to wild type); higher = fitter; tRNA-Arg(CCU), competitive growth, 37 C, YPD. The gist of the method: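 Changes in genotype frequencies gave Darwinian fitness relative to wild type. Frequencies were read by 100-nucleotide paired-end sequencing of gene amplicons before and after pooled Saccharomyces cerevisiae strains, carrying tRNA-Arg(CCU) gene variants at the native locus, were competed in YPD at 37°C for 24 hours in six replicates. A genotype was kept only with ≥ 100 starting reads, and estimates < 0.5 were set to 0.5.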
For GUUCCGUUGGCGAAAUGGUAACGCGUCUCCCUCCUAAGGAGAAGACUGCGGGUUCGAGUGCCGUACAGAACG, the yeast fitness is not above 0.5.

Turning to GUUCCGUUGGCGAAAUGGUAACGCGUCUCCCUGCUAAGGAGAAGACUGCGGGUACGAGACCCGUACGGAACG, the yeast fitness was not above 0.5. With GUUCCGUUGGCGAAAUGGUAACCGGUCUCCCUCCUAAGGAGAAGACUGCAGGUUCGAGUCCCGUACGGAACG the figure was not above 0.5. To GUUCCGUUGGCGAAAUGGUAACGCGUCUCCCUCGUAAGGAGAAGACUGCGGGUUCGAGUCUCGUACGGAACG belongs not above 0.5; to GUUCCGUUGGCGAAAUGGUAACGCGUCUCCAUCCUAAGGAGAAAACUGCGGGUUCGGGUCCCGUCCGGAUCG, not above 0.5; to GUUCCGUUGGCGAAAUGGUAACGCGUCUCCGUCCUAAGGAGGAGACUGCGGGUUCGAGUCCCGUACGGAACG, 0.699. To GUUCCGUUGGCGAAAUGGUAACGCGUCUCCCUCCUAAGGAGAAGACUGCGGGUUCGAGUCCCGUAAGGAACG belongs 0.619; to GUUCCGUUGGCGAAAUGCUAACGCGUUUCCCUCCUAAGGGAAAGUCUGCGGGUUCGAGUCCCGUACGGAACG, not above 0.5. Turning to GUUCCGUUGGCGAAAUGGUAACGCGUCUCCGUCCUAAGGAGAAGAGUGCGGGUUCGAGUCCCGUACGGUACG, the yeast fitness was determined as 0.624.

For GUUCCGUUGGCGAAAUGGUAACCCGUCUCCCGCCUAAGGAGAAGACUGUGGGUUCGAGUCCCGUACGGUACG, the yeast fitness was not above 0.5. For GUUCCGUUGGCGAAAUGGUAACGCGUCUCCCUCCUAAGGAGAAGACUGCGGGUUUGAGUCCCGUACGGAACG, the yeast fitness was 0.626.

With GUUCCGUUGGCGAAAUGGUAACACGUCUCCCUCCUAAGGAGAAGACUGCGGGUUCGAGUCCCGUACGGAACG, the yeast fitness stood at 0.659. With GUUCCGUUGGCGAAAUGGUAACCCGUCUCCCUCCUAAGGAGAAGACUGCGGGUUCGAGUCCCGUACGGAACG the figure was 0.57. With GUUCCGUUGGCGAAAUGGUAACGCGUCUCCCUCCUAAGGAAAAGCCUGCGGGUUCGAGUCCCGUACGGAACG the figure was 0.552; with GUUCCGUUGGCGAAAUGGUAACGCGUCUCCCUCCUAAGGAGAAGAGUGCGGGCUCGAGUCCUGUACGGCACG, not above 0.5. With GUUCCGUUGGCGAAAUGGUAACGCGUCUCCCUCCUAAGGAGAAGACUGCGGGUUCGAGUCUCGUACGGAGCG the figure was 0.633; with GUUCCGUUGGCGAAAUGGUAACGCGUCUCCCUCCUAAGGAGAAGACUGCGGGUUCGAGUCUCGUACGGAUCG, 0.708; with GUUCCGUUGGCGAAAUGGUAACGCAUCUCCCUCCUAAGGAGAAGACUGCGGGUUCGAGUCCCGUACGGAACG, 1.01.

On to GUUCCGUUGGCGAAAUGGUAACGCGUCUCCCUCCUAAGGAGAAGACUGCGGGUUCGAGUCACGUACGGAACG, for which the yeast fitness was determined as 0.706. To GUUCCGUUGGCGAAAUGGUAACGCGUCUCCCUCCUAAGGAGAAGACUGCGGGUUCGAGUCUCGUACGGAACG belongs 0.786; to GUUCCGUUGGCGAAAUGGUAACCCGUCUCCCUCCUAAGGAGAAGACUGCGGGUUCGAGUCAAGUACGGAACG, 0.726. With GUUCCGUUGGCGAAAUGGUAACCGGUCUCCCUCCUAAGGAGAAGACUGCGGGUUCGAGUCCCGUACGGAGCG the figure was not above 0.5; with GUUCCGUUGGCGAAAUGGUAACGCGUCUCCCUCGUAAGGAGAAGACUGCGGGUACGAGUCCCGUACGGAACG, 0.609; with GUUCCGUUGGCGAAAUGGUAACGCCUCUCCCUCCUAAGGAGAAGGCUGCGGGUUCGGGUCCCGUACGGAACG, not above 0.5.

For GUUCCGUUGGCGAAAUGGUAACGCGUCUCCCUGCUGAGGAGAAGACUGAGGGUUCGAGUCCCGUACGGAACG, the yeast fitness is not above 0.5. To GUUCCGUUGGCGAAAUGGUAACGCGUCUCCCUCCUAAGGAACAGACUGCCGGUUCGAGUCCCGUACGGAGCG belongs not above 0.5; to GUUCCGUUGGCGAAAUGGUAACGCGUCUCCCUGCUAAGGAGAAGACUGCGGGUUAGAGUCCCGUACGGAACG, not above 0.5. With GUUCCGUUGGCGAAAUGGUAACGCGUCUCCCUCCUAAGGAGAAGACUGCGGGUUCGAGUCCAGUACGGAACG the figure was 0.668. With GUUCCGUUGGCGAAAUGGUAACGCGUCUCCCUCCUAAGGAGAAGACUGCGGGUUCGAGUCCGGUACGGAACG the figure was 0.78; with GUUCCGUUGGCGAAAUGCUAACGCGUUUCCCUCCUAAGGAGAAGACUGCGGGUUCGAGUCCCGUGCGGAACG, not above 0.5. Regarding GUUCCGUUGGCGAAAUGGUAACGCGUCUCCCUCCUAAGGAGAAGACUGCGGGUUCGAGUCUCGUGCGGAACG, the yeast fitness was 0.71.

For the variant GUUCCGUUGGCGAAAUGGUAACGCGUCUCCCUCCUAACGAGAAGACUGCGGGUUCGAGUCCCGUACGGAACG, the yeast fitness came out at 0.619. To GUUCCGUUGGCGAAAUGGUAACGCGUCUCCCUCCUAAGGAGAAGACUGCGGGUUCGAGUCAUGUAUGGAACG belongs not above 0.5.

Consider GUUCCGUUGGCGAAAUGGUAACGCGUCUCCCUCCUAAGGAGAAGACUGCGGGUUUGAGUCCCGUACGGACCG, for which the yeast fitness worked out at 0.571. With GUUCCGUUGGCGAAAUGGUAACGCGUCUCCCUCCUAAGGAGAAGACUGCGGGUUCGAGUCACGUACGAAACG the figure was not above 0.5.

As for GUUCCGUUGGCGAAAUGGUAACACGUCUCCCUCCUCAAGAGAAGACUGCGGGUUCGAGUCCCGUGCGGAACG, the yeast fitness is not above 0.5. With GUUCCGUUGGCGAAAUGGUAACGCGUCUCCCUCCUAAGGAGAAGAAUGCGGGUUCGAGUCCCGUACGGCACG the figure was 0.722; with GUUCCGUUGGCGAAAUGGUAACCCGUCUCCCUCCUAAGGAGAAGACUGCGGGUUCGAGUCCCGUACGGACCG, 0.667.
